Measurements published in ChEMBL document CHEMBL1629690, “Development of hexadecyloxypropyl tenofovir (CMX157) for treatment of infection caused by wild-type and nucleoside/nucleotide-resistant HIV” (Antimicrob Agents Chemother, 2010).

Key:
[1] = system: Human immunodeficiency virus 1; test: Antiviral activity against HIV1 isolate 060 harboring reverse transcriptase M41L/D67N/K70R/L210W/T215Y/K219E mutant gene by phenosense assay relative to wild type; assay type: functional
In short: (§1)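 Recombinant-virus PhenoSense HIV assay run on a panel of 30 NRTI-resistant HIV-1 mutants and two wild-type viruses. Each virus is tested across increasing drug concentrations to give an inhibition curve and EC50. Fold change is the test recombinant EC50 divided by the EC50 of the drug-sensitive wild-type reference virus.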

[2] = system: Human immunodeficiency virus 1; test: Antiviral activity against HIV1 isolate 060 harboring reverse transcriptase M41L/D67N/K70R/L210W/T215Y/K219E mutant gene by phenosense assay; assay type: functional, organism-based; settings: Human immunodeficiency virus 1, isolate 060; in short: as §1
[3] = system: Human immunodeficiency virus 1; test: Antiviral activity against HIV1 isolate 212 harboring reverse transcriptase L210W/T215Y mutant gene by phenosense assay; assay type: functional, organism-based; settings: Human immunodeficiency virus 1, isolate 212
In short: (§2)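 PhenoSense HIV recombinant virus assay: patient-derived HIV-1 with major NRTI resistance mutations tested against increasing drug concentrations to give inhibition curves. EC50 is the concentration giving 50% inhibition. Fold change is the test recombinant EC50 divided by the EC50 of a drug-sensitive wild-type reference virus. Panel of 30 NRTI-resistant isolates plus two wild-type viruses.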

[4] = system: Human immunodeficiency virus 1; test: Antiviral activity against HIV1 isolate 056 expressing wild type reverse transcriptase gene by phenosense assay; assay type: functional, organism-based; settings: Human immunodeficiency virus 1, isolate 056
In short: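 In the PhenoSense recombinant virus assay, virus was tested against increasing drug concentrations. EC50 came from the inhibition curve and was compared with a drug-sensitive reference virus.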

[5] = system: Human immunodeficiency virus 1; test: Antiviral activity against HIV1 isolate 200 harboring reverse transcriptase M41L/L210W/T215Y mutant gene by phenosense assay relative to wild type; assay type: functional; in short: as §1
[6] = system: Human immunodeficiency virus 1; test: Antiviral activity against HIV1 isolate 070 harboring reverse transcriptase 65R/S68G mutant gene by phenosense assay; assay type: functional, organism-based; settings: Human immunodeficiency virus 1, isolate 070; in short: as §1
[7] = system: Human immunodeficiency virus 1; test: Antiviral activity against HIV1 isolate 220 harboring reverse transcriptase K70E/M184V mutant gene by phenosense assay relative to wild type; assay type: functional; in short: as §2
[8] = system: Human immunodeficiency virus 1; test: Antiviral activity against HIV1 isolate 069 harboring reverse transcriptase D67E/T69SSG/V75M/M184V/L210W/T215Y mutant gene by phenosense assay; assay type: functional, organism-based; settings: Human immunodeficiency virus 1, isolate 069; in short: as §1
[9] = system: Human immunodeficiency virus 1; test: Antiviral activity against HIV1 isolate 162 harboring reverse transcriptase A62V/V75I/F77L/Y115F/F116Y/Q151M/M184V mutant gene by phenosense assay; assay type: functional, organism-based; settings: Human immunodeficiency virus 1, isolate 162; in short: as §1
[10] = system: Human immunodeficiency virus 1; test: Antiviral activity against HIV1 isolate 194 harboring reverse transcriptase M41L/T215Y/M184V mutant gene by phenosense assay; assay type: functional, organism-based; settings: Human immunodeficiency virus 1, isolate 194; in short: as §1
[11] = system: Human immunodeficiency virus 1; test: Antiviral activity against HIV1 isolate 194 harboring reverse transcriptase M41L/T215Y/M184V mutant gene by phenosense assay relative to wild type; assay type: functional; in short: as §1
[12] = system: Human immunodeficiency virus 1; test: Antiviral activity against HIV1 isolate 166 harboring reverse transcriptase L74V mutant gene obtained as site-directed mutant of NL4-3 by phenosense assay; assay type: functional, organism-based; settings: Human immunodeficiency virus 1, isolate 166; in short: as §1
[13] = system: Human immunodeficiency virus 1; test: Antiviral activity against HIV1 isolate 174 harboring reverse transcriptase M184V mutant gene obtained as site-directed mutant of NL4-3 by phenosense assay relative to wild type; assay type: functional; in short: as §1
[14] = system: Human immunodeficiency virus 1; test: Antiviral activity against HIV1 isolate 206 harboring reverse transcriptase D67N/K70R mutant gene by phenosense assay; assay type: functional, organism-based; settings: Human immunodeficiency virus 1, isolate 206; in short: as §2
[15] = system: Human immunodeficiency virus 1; test: Antiviral activity against HIV1 isolate 192 harboring reverse transcriptase M41L/T215Y mutant gene by phenosense assay relative to wild type; assay type: functional; in short: as §1
[16] = system: Human immunodeficiency virus 1; test: Antiviral activity against HIV1 isolate 212 harboring reverse transcriptase L210W/T215Y mutant gene by phenosense assay relative to wild type; assay type: functional; in short: as §2
[17] = system: Human immunodeficiency virus 1; test: Antiviral activity against HIV1 isolate 067 harboring reverse transcriptase A62V/D67G/T69SVG/V75I/T215I mutant gene by phenosense assay relative to wild type; assay type: functional; in short: as §1
[18] = system: Human immunodeficiency virus 1; test: Antiviral activity against HIV1 isolate 215 harboring reverse transcriptase D67N/K70E mutant gene by phenosense assay relative to wild type; assay type: functional; in short: as §2
[19] = system: Human immunodeficiency virus 1; test: Antiviral activity against HIV1 isolate 204 harboring reverse transcriptase M41L/L210W/T215Y/M184V mutant gene by phenosense assay relative to wild type; assay type: functional; in short: as §2
[20] = system: Human immunodeficiency virus 1; test: Antiviral activity against HIV1 isolate 204 harboring reverse transcriptase M41L/L210W/T215Y/M184V mutant gene by phenosense assay; assay type: functional, organism-based; settings: Human immunodeficiency virus 1, isolate 204; in short: as §2
[21] = system: Human immunodeficiency virus 1; test: Antiviral activity against HIV1 isolate 220 harboring reverse transcriptase K70E/M184V mutant gene by phenosense assay; assay type: functional, organism-based; settings: Human immunodeficiency virus 1, isolate 220; in short: as §2
[22] = system: Human immunodeficiency virus 1; test: Antiviral activity against HIV1 isolate 217 harboring reverse transcriptase D67N/K70E/M184V mutant gene by phenosense assay relative to wild type; assay type: functional; in short: as §2
[23] = system: Human immunodeficiency virus 1; test: Antiviral activity against HIV1 isolate 071 harboring reverse transcriptase 65R/S68N/184V mutant gene by phenosense assay; assay type: functional, organism-based; settings: Human immunodeficiency virus 1, isolate 071; in short: as §1
[24] = system: Human immunodeficiency virus 1; test: Antiviral activity against HIV1 isolate 174 harboring reverse transcriptase M184V mutant gene obtained as site-directed mutant of NL4-3 by phenosense assay; assay type: functional, organism-based; settings: Human immunodeficiency virus 1, isolate 174; in short: as §1
[25] = system: Human immunodeficiency virus 1; test: Antiviral activity against HIV1 isolate 211 harboring reverse transcriptase D67N/K70R/T215F/K219E/M184V mutant gene by phenosense assay relative to wild type; assay type: functional; in short: as §2
[26] = system: Human immunodeficiency virus 1; test: Antiviral activity against HIV1 isolate 070 harboring reverse transcriptase 65R/S68G mutant gene by phenosense assay relative to wild type; assay type: functional; in short: as §1
[27] = system: Human immunodeficiency virus 1; test: Antiviral activity against HIV1 isolate 188 harboring reverse transcriptase T215Y/M184V mutant gene by phenosense assay relative to wild type; assay type: functional; in short: as §1
[28] = system: Human immunodeficiency virus 1; test: Antiviral activity against HIV1 7324-1 harboring reverse transcriptase 41L/67N/69N/70R/215F/219E mutant gene infected in human PBMC by ELISA; assay type: functional, organism-based; settings: Human immunodeficiency virus 1, 7324-1
In short: (§3)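 Fresh PBMCs pooled from at least two HIV- and HBV-seronegative donors, stimulated with PHA 4 μg/ml for 48–72 h and kept in rhIL-2 20 U/ml. Seeded at 5 × 10^4 cells/well and infected with RT-mutant HIV-1 clones at MOI ~0.1. Nine compound concentrations, triplicate wells, 7-day incubation. EC50 reported as mean ± SD of one to three independent experiments.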

[29] = system: Human immunodeficiency virus 1; test: Antiviral activity against HIV1 71361-1 harboring reverse transcriptase 65R mutant gene infected in human PBMC by ELISA; assay type: functional, organism-based; settings: Human immunodeficiency virus 1, 71361-1; in short: as §3
[30] = system: Human immunodeficiency virus 1; test: Antiviral activity against HIV1 NL 4-3 expressing wild type reverse transcriptase infected in human PBMC by ELISA; assay type: functional, organism-based; settings: Human immunodeficiency virus 1, NL 4-3
In short: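 Fresh donor PBMCs, HIV- and HBV-seronegative, were stimulated with 4 μg/ml PHA for 48 to 72 h and kept on 20 U/ml rhIL-2. Cells pooled from at least two donors were seeded at 5 × 10^4 per well and infected at MOI ~0.1. Nine compound concentrations were run in triplicate wells for 7 days.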

[31] = system: Human immunodeficiency virus 1; test: Antiviral activity against HIV1 8415-2 harboring reverse transcriptase 65R/184V mutant gene infected in human PBMC by ELISA; assay type: functional, organism-based; settings: Human immunodeficiency virus 1, 8415-2; in short: as §3

Compound	fold change (FC) [1]	EC50 [2] [nM]	EC50 [3] [nM]	fold change (FC) [5]	EC50 [6] [nM]	fold change (FC) [7]	EC50 [8] [nM]	EC50 [9] [nM]	EC50 [10] [nM]	fold change (FC) [11]	EC50 [12] [nM]	fold change (FC) [13]	EC50 [14] [nM]	fold change (FC) [15]	fold change (FC) [16]	fold change (FC) [17]	fold change (FC) [18]	fold change (FC) [19]	EC50 [20] [nM]	EC50 [21] [nM]	further results
Nc1ccn([C@@H]2CS[C@H](CO)O2)c(=O)n1 [LAMIVUDINE]	5.1	22000	7300	2.7	71000	>80	> 300000	> 300000	> 300000	>80	6100	>80	8100	2	1.9	12	2.9	>80	> 300000	> 300000	EC50 [4]: 3200 nM; fold change (FC) [22]: >80; EC50 [23]: > 300000 nM; EC50 [24]: > 300000 nM; fold change (FC) [25]: >80; fold change (FC) [26]: 19; fold change (FC) [27]: >80
Cc1cn([C@H]2C=C[C@@H](CO)O2)c(=O)[nH]c1=O [STAVUDINE]	3.1	2800	940	2.1	770	0.65	6800	4200	860	1.5	630	0.68	780	1.4	1.6	11	0.94	1.8	1100	390	EC50 [4]: 510 nM; fold change (FC) [22]: 0.7; EC50 [23]: 590 nM; EC50 [24]: 400 nM; fold change (FC) [25]: 1.3; fold change (FC) [26]: 1.3; fold change (FC) [27]: 1.1
C[C@H](Cn1cnc2c(N)ncnc21)OCP(=O)(O)O [TENOFOVIR ANHYDROUS]	4	3600	1000	2.8	1300	0.61	3600	1100	1000	1.3	540	0.54	2000	1.8	1.3	22	0.96	1	790	470	EC50 [4]: 610 nM; EC50 [28]: 6500 nM; fold change (FC) [22]: 0.64; EC50 [23]: 940 nM; EC50 [24]: 410 nM; EC50 [29]: > 8000 nM; EC50 [30]: 300 nM; EC50 [31]: 1000 nM; fold change (FC) [25]: 0.91; fold change (FC) [26]: 1.7; fold change (FC) [27]: 0.81
Cc1cn([C@H]2C[C@H](N=[N+]=[N-])[C@@H](CO)O2)c(=O)[nH]c1=O [ZIDOVUDINE]	400	16000	210	100	12	0.13	8700	4200	180	6.5	14	0.34	770	20	7.6	>920	0.21	3.9	110	4	EC50 [28]: 330 nM; fold change (FC) [22]: 0.15; EC50 [23]: 11 nM; EC50 [24]: 9 nM; EC50 [29]: 2.7 nM; EC50 [30]: 0.53 nM; EC50 [31]: 1.8 nM; fold change (FC) [25]: 7; fold change (FC) [26]: 0.44; fold change (FC) [27]: 2.6
